Assay results taken from ChEMBL document CHEMBL1132870, “Solid-phase parallel synthesis of azarene pyrrolidinones as factor Xa inhibitors” (Bioorg Med Chem Lett, 2000).

Biological target: T1, Coagulation factor X (Oryctolagus cuniculus) (UniProt O19045)
T1 sequence (whole entry): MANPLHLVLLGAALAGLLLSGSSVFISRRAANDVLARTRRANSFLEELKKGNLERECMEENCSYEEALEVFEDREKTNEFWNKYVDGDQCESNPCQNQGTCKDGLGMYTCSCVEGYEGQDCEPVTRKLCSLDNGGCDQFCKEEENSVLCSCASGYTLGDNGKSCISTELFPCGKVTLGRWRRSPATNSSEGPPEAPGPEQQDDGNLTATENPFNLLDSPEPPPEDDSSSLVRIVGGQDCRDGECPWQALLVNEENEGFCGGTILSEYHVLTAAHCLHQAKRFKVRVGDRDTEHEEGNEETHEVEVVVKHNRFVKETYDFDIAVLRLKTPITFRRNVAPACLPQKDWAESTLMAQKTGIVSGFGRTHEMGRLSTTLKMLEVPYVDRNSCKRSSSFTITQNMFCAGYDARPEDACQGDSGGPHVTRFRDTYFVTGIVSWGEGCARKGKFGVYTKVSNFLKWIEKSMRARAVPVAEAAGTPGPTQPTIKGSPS
Assay: Compound was tested for its inhibitory activity against Coagulation factor X at a concentration of 0.5 uM

inhibition | Structure (SMILES)
43% | O=C1[C@@H](NS(=O)(=O)c2cc3cccnc3s2)CCN1Cc1cc2cc[nH]cc-2n1
47% | Cc1c(S(=O)(=O)N[C@H]2CCN(CCNc3ccncc3)C2=O)sc2cc(Cl)ccc12
64% | O=C1[C@@H](NS(=O)(=O)c2cc3ccc(Cl)cc3s2)CCN1Cc1cc2[nH]cccc-2n1
50% | O=C1[C@@H](NS(=O)(=O)c2cc3c(Cl)nccc3s2)CCN1Cc1cc2[nH]cccc-2n1
48% | O=C1[C@@H](NS(=O)(=O)c2cc3nc(Cl)ccc3s2)CCN1Cc1cc2[nH]cccc-2n1
48% | O=C1[C@@H](NS(=O)(=O)c2cc3ccnc(Cl)c3s2)CCN1Cc1cc2cc[nH]cc-2n1
53% | O=C1[C@@H](NS(=O)(=O)c2cc3ccc(Cl)cc3s2)CCN1Cc1cc2c[nH]ccc-2n1

Biological target: T1, Coagulation factor X (Oryctolagus cuniculus)
Assay: Compound was tested for its inhibitory activity against Coagulation factor X at a concentration of 0.3 uM

inhibition | Structure (SMILES)
53% | O=C1[C@@H](NS(=O)(=O)c2ccc(-c3ccc(Cl)s3)s2)CCN1Cc1cc2cc[nH]cc-2n1
58% | O=C1[C@@H](NS(=O)(=O)c2cc3ncccc3s2)CCN1Cc1cc2[nH]cccc-2n1

Biological target: T1, Coagulation factor X (Oryctolagus cuniculus)
Assay: Compound was tested for its inhibitory activity against Coagulation factor X at a concentration of 0.1 uM

inhibition | Structure (SMILES)
53% | O=C1[C@@H](NS(=O)(=O)c2cc3ccc(Cl)nc3s2)CCN1CCNc1ccncc1
77% | O=C1[C@@H](NS(=O)(=O)c2ccc(-c3ccc(Cl)s3)s2)CCN1CCNc1ccncc1
50% | O=C1[C@@H](NS(=O)(=O)c2cc3ccc(Cl)cc3s2)CCN1Cc1cc2cc[nH]cc-2n1
62% | O=C1[C@@H](NS(=O)(=O)c2ccc(-c3ccc(Cl)s3)s2)CCN1Cc1cc2c[nH]ccc-2n1
57% | O=C1[C@@H](NS(=O)(=O)c2cc3ccc(Cl)cc3s2)CCN1CCNc1ccncc1
52% | O=C1[C@@H](NS(=O)(=O)c2cc3ncccc3s2)CCN1Cc1cc2cc[nH]cc-2n1

Biological target: T1, Coagulation factor X (Oryctolagus cuniculus)
Assay: Compound was tested for its inhibitory activity against Coagulation factor X at a concentration of 0.2 uM

inhibition | Structure (SMILES)
52% | O=C1[C@@H](NS(=O)(=O)c2cc3c(Cl)nccc3s2)CCN1Cc1cc2cc[nH]cc-2n1

Biological target: T1, Coagulation factor X (Oryctolagus cuniculus)
Assay: Compound was tested for its inhibitory activity against Coagulation factor X at a concentration of 0.4 uM

inhibition | Structure (SMILES)
50% | O=C1[C@@H](NS(=O)(=O)c2cc3nc(Cl)ccc3s2)CCN1CCNc1ccncc1

Biological target: T1, Coagulation factor X (Oryctolagus cuniculus)
Assay: Inhibitory activity against coagulation factor X at a concentration of 1 uM
Procedure, shortened: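 Triplicate screen. DMSO stocks were diluted to 1 µM final inhibitor in 0.05 M Tris, 0.15 M NaCl, 0.1% PEG-8000, pH 7.5. Incubated 30 min at rt with 1 nM fXa, then 200 µM Spectrozyme chromogenic substrate added. Initial rates read at 405 nm over 5 min in kinetic mode; % inhibition reported.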

Structure (SMILES) | inhibition
O=C1[C@@H](NS(=O)(=O)c2ccc(-c3ccncc3)s2)CCN1CCNc1ccncc1 | 41%
O=C1[C@@H](NS(=O)(=O)c2ccc(-c3ccncc3)s2)CCN1Cc1cc2[nH]cccc-2n1 | 35%
O=C1[C@@H](NS(=O)(=O)c2nc3cc(Cl)ccc3[nH]2)CCN1Cc1cc2[nH]cccc-2n1 | 14%
O=C1[C@@H](NS(=O)(=O)c2cc3ccnc(Cl)c3s2)CCN1Cc1cc2[nH]cccc-2n1 | 45%
CC(C)(C)c1ccc(S(=O)(=O)N[C@H]2CCN(Cc3cc4cc[nH]cc-4n3)C2=O)cc1 | 57%
O=C1[C@@H](NS(=O)(=O)c2cc3ccc(Cl)nc3s2)CCN1Cc1cc2cc[nH]cc-2n1 | 50%
O=C1[C@@H](NS(=O)(=O)c2ccc(-c3ccccn3)s2)CCN1CCNc1ccncc1 | 18%
O=C1[C@@H](NS(=O)(=O)c2cc3cccnc3s2)CCN1CCNc1ccncc1 | 23%
O=C1[C@@H](NS(=O)(=O)c2nc3cc(Cl)ccc3[nH]2)CCN1Cc1cc2cc[nH]cc-2n1 | 21%
CC(C)(C)c1ccc(S(=O)(=O)N[C@H]2CCN(CCNc3ccncc3)C2=O)cc1 | 14%
O=C1[C@@H](NS(=O)(=O)c2cc3ccc(Cl)nc3s2)CCN1Cc1cc2[nH]cccc-2n1 | 23%
O=C1[C@@H](NS(=O)(=O)c2ccc(-c3ccon3)s2)CCN1Cc1cc2[nH]cccc-2n1 | 31%
O=C1[C@@H](NS(=O)(=O)c2ccc(-c3ccon3)s2)CCN1CCNc1ccncc1 | 22%
O=C1[C@@H](NS(=O)(=O)c2cc3ccnc(Cl)c3s2)CCN1CCNc1ccncc1 | 23%
O=C1[C@@H](NS(=O)(=O)c2cc3c(Cl)nccc3s2)CCN1CCNc1ccncc1 | 39%
CC(C)(C)c1ccc(S(=O)(=O)N[C@H]2CCN(Cc3cc4c[nH]ccc-4n3)C2=O)cc1 | 14%
O=C1[C@@H](NS(=O)(=O)c2nc3cc(Cl)ccc3[nH]2)CCN1CCNc1ccncc1 | 29%
O=C1[C@@H](NS(=O)(=O)c2nc3cc(Cl)ccc3[nH]2)CCN1Cc1cc2c[nH]ccc-2n1 | 31%
O=C1[C@@H](NS(=O)(=O)c2cc3cccnc3s2)CCN1Cc1cc2[nH]cccc-2n1 | 44%
O=C1[C@@H](NS(=O)(=O)c2ccc(-c3ccccn3)s2)CCN1Cc1cc2[nH]cccc-2n1 | 8%
CC(C)(C)c1ccc(S(=O)(=O)N[C@H]2CCN(Cc3cc4[nH]cccc-4n3)C2=O)cc1 | 22%
Cc1c(S(=O)(=O)N[C@H]2CCN(Cc3cc4[nH]cccc-4n3)C2=O)sc2ccc(Cl)cc12 | 40%

Results, then the compound that gave them:

inhibition | Structure (SMILES)
58% | O=C1[C@@H](NS(=O)(=O)c2cc3nc(Cl)ccc3s2)CCN1Cc1cc2c[nH]ccc-2n1
17% | O=C1[C@@H](NS(=O)(=O)c2ccc(-c3ccon3)s2)CCN1Cc1cc2c[nH]ccc-2n1
37% | Cc1c(S(=O)(=O)N[C@H]2CCN(Cc3cc4c[nH]ccc-4n3)C2=O)sc2ccc(Cl)cc12
35% | O=C1[C@@H](NS(=O)(=O)c2cc3c(Cl)nccc3s2)CCN1Cc1cc2c[nH]ccc-2n1
61% | O=C1[C@@H](NS(=O)(=O)c2cc3ncccc3s2)CCN1Cc1cc2c[nH]ccc-2n1
18% | O=C1[C@@H](NS(=O)(=O)c2cc3cccnc3s2)CCN1Cc1cc2c[nH]ccc-2n1
25% | O=C1[C@@H](NS(=O)(=O)c2cc3ccnc(Cl)c3s2)CCN1Cc1cc2c[nH]ccc-2n1
17% | O=C1[C@@H](NS(=O)(=O)c2ccc(-c3ccccn3)s2)CCN1Cc1cc2cc[nH]cc-2n1
49% | O=C1[C@@H](NS(=O)(=O)c2ccc(-c3ccon3)s2)CCN1Cc1cc2cc[nH]cc-2n1
21% | O=C1[C@@H](NS(=O)(=O)c2ccc(-c3ccncc3)s2)CCN1Cc1cc2c[nH]ccc-2n1
42% | O=C1[C@@H](NS(=O)(=O)c2ccc(-c3ccc(Cl)s3)s2)CCN1Cc1cc2[nH]cccc-2n1
50% | O=C1[C@@H](NS(=O)(=O)c2ccc(-c3ccncc3)s2)CCN1Cc1cc2cc[nH]cc-2n1
11% | O=C1[C@@H](NS(=O)(=O)c2ccc(-c3ccccn3)s2)CCN1Cc1cc2c[nH]ccc-2n1
51% | O=C1[C@@H](NS(=O)(=O)c2cc3ccc(Cl)nc3s2)CCN1Cc1cc2c[nH]ccc-2n1

Biological target: T1, Coagulation factor X (Oryctolagus cuniculus)
Assay: Compound was tested for its inhibitory activity against Coagulation factor X at a concentration of 0.7 uM

inhibition | Structure (SMILES)
50% | O=C1[C@@H](NS(=O)(=O)c2cc3ncccc3s2)CCN1CCNc1ccncc1
